Measurements gathered from unrelated publications.
Compare with care: the assays were run in different laboratories.
Target: Receptor tyrosine-protein kinase erbB-2 (ERBB2, Homo sapiens, UniProt P04626)

C1=C/COCc2cc(ccc2OCCN2CCCC2)Nc2nccc(n2)-c2cccc(c2)COC/1
remaining binding (binding; 0.1 µM): 100%

Cc1ccc(NC(=O)c2ccnc(C(F)(F)F)c2)cc1-c1cc(OCCO)nc(N2CCOCC2)c1
remaining binding (binding, competition with immobilised ligand; 1 µM): 72%

CCCCC(=O)Nc1ccc(-c2ccc3ncn(CCC)c(=O)c3c2)cn1
remaining binding (binding, competition with immobilised ligand; 0.5 µM): 97%

N#Cc1ccc(NC(=O)Nc2ccccc2)cc1
remaining binding (cell-free assay, competition with immobilised ligand; 25 µM): 100%

COc1c(Cl)cccc1Nc1c(-c2ccncc2OC[C@@H]2COCCO2)[nH]c2c1C(=O)NCC2
inhibition (enzyme activity, inhibitor, radiometric; 1 µM): > 80%

C[C@H]1CC[C@H](n2c3cnccc3c3cnc(Nc4ccc5c(n4)CCN(C(=O)CO)C5)nc32)CC1
remaining binding (binding, competition with immobilised ligand; 1 µM): 100%

CO[C@@H]1[C@H](N(C)C(=O)c2ccccc2)C[C@H]2O[C@]1(C)n1c3ccccc3c3c4c(c5c6ccccc6n2c5c31)C(=O)NC4
inhibition (enzyme activity, inhibitor; 1 µM): 0%

COc1ccc2oc(-c3ccc4nc(N)oc4c3)c/c(=N\c3ccccc3NC(=O)CCN)c2c1
remaining binding (binding; 1 µM): 104%

C#Cc1cnc(Nc2ccnc(CO)c2)nc1Nc1ccccc1S(C)(=O)=NC#N (stereo not shown)
remaining signal (cell-free assay; 1 µM): 86%

C=CC(=O)N1CCC[C@@H](n2nc(-c3ccc(Oc4ccccc4)cc3)c3c(N)ncnc32)C1
inhibition (enzyme activity, inhibitor; 1 µM): 100%
